# Data taken from ChEMBL document CHEMBL1136985, “New pyridinone derivatives as potent HIV-1 nonnucleoside reverse transcriptase inhibitors” (J Med Chem, 2009).
# Key:
# [1] = Selectivity index, ratio of CC50 for human HeLaP4 cells to EC50 for HIV1 NL4-3; format: toxicity, cell-based; conditions: read-out: Ratio CC50/EC50
# How it was run: (§1)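 Viability by WST-1 absorbance at 570 nm relative to drug-free control. Divided by EC50 from the 48 h β-galactosidase infection assay with NL4-3 in the same cell type.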
# [2] = system: Human immunodeficiency virus 1; assay: Antiviral activity against wild type HIV1 NL4-3 in human HeLaP4 cells assessed as beta-galactosidase activity after 48 hrs; format: functional, organism-based
# How it was run: (§2)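 Cells plated at 5000/well, incubated 48 h, then medium replaced with compound (0.00128 to 4 µM). Infection 4 h later with cell-free NL4-3 virus equivalent to 100 ng p24. At 48 h postinfection cells lysed in PBS with 0.1% NP-40 and 5 mM MgCl2. β-Galactosidase read with chlorophenol red β-D-galactopyranoside. EC50 taken from dose-response curves.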
# [3] = system: Human immunodeficiency virus 1; assay: Antiviral activity against HIV1 NL4-3 with K103N/L100I double mutant in human TZM-b1 cells assessed as beta-galactosidase activity after 48 hrs by single round replication assay; format: functional, organism-based; conditions: Human immunodeficiency virus 1, NL4-3, TZM-b1, 48 h
# How it was run: (§3)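 TZM-bl cells (DMEM, 5% heat-inactivated FBS) plated at 5000 cells/well and grown 48 h. Medium replaced with compound at 0.00128–4 µM. After 4 h, cells infected with NL4-3-derived RT-mutant virus equal to 100 ng p24. Virus stocks came from HEK293 cells transfected with sequence-verified mutant clones. At 48 h, cells lysed in PBS/0.1% NP-40/5 mM MgCl2 and β-galactosidase read with CPRG. EC50 taken from dose-response curves.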
# [4] = system: Human immunodeficiency virus 1; assay: Antiviral activity against HIV1 NL4-3 with V108I mutant in human TZM-b1 cells assessed as beta-galactosidase activity after 48 hrs by single round replication assay; format: functional, organism-based; conditions: Human immunodeficiency virus 1, NL4-3, TZM-b1, 48 h; how it was run: as §3
# [5] = system: Human immunodeficiency virus 1; assay: Antiviral activity against HIV1 NL4-3 with L100I mutant in human TZM-b1 cells assessed as beta-galactosidase activity after 48 hrs by single round replication assay; format: functional, organism-based; conditions: Human immunodeficiency virus 1, NL4-3, TZM-b1, 48 h; how it was run: as §3
# [6] = system: Human immunodeficiency virus 1; assay: Antiviral activity against HIV1 NL4-3 with K103N mutant in human TZM-b1 cells assessed as beta-galactosidase activity after 48 hrs by single round replication assay; format: functional, organism-based; conditions: Human immunodeficiency virus 1, NL4-3, TZM-b1, 48 h; how it was run: as §3
# [7] = system: Human immunodeficiency virus 1; assay: Antiviral activity against HIV1 NL4-3 with Y181C mutant in human TZM-b1 cells assessed as beta-galactosidase activity after 48 hrs by single round replication assay; format: functional, organism-based; conditions: Human immunodeficiency virus 1, NL4-3, TZM-b1, 48 h; how it was run: as §3
# [8] = system: Human immunodeficiency virus 1; assay: Antiviral activity against wild type HIV1 NL4-3 in human TZM-b1 cells assessed as beta-galactosidase activity after 48 hrs; format: functional, organism-based; conditions: Human immunodeficiency virus 1, NL4-3, TZM-b1, 48 h; how it was run: as §2
# [9] = Selectivity index, ratio of CC50 for human TZM-b1 cells to EC50 for HIV1 NL4-3; format: toxicity, cell-based; conditions: read-out: Ratio CC50/EC50; how it was run: as §1
# [10] = system: Human immunodeficiency virus 1; assay: Antiviral activity against HIV1 NL4-3 with L100I/V108I double mutant in human TZM-b1 cells assessed as beta-galactosidase activity after 48 hrs by single round replication assay; format: functional, organism-based; conditions: Human immunodeficiency virus 1, NL4-3, TZM-b1, 48 h; how it was run: as §3
# [11] = system: Human immunodeficiency virus 1; assay: Antiviral activity against HIV1 NL4-3 in human TZM-b1 cells assessed as beta-galactosidase activity after 48 hrs by single round replication assay; conditions: Human immunodeficiency virus 1, NL4-3, TZM-b1, 48 h
# [12] = system: Human immunodeficiency virus 1; assay: Antiviral activity against HIV1 NL4-3 with K103N/V108I double mutant in human TZM-b1 cells assessed as beta-galactosidase activity after 48 hrs by single round replication assay; conditions: Human immunodeficiency virus 1, NL4-3, TZM-b1, 48 h
# [13] = system: Human immunodeficiency virus 1; assay: Antiviral activity against HIV1 NL4-3 with K103N/Y181C double mutant in human TZM-b1 cells assessed as beta-galactosidase activity after 48 hrs by single round replication assay; conditions: Human immunodeficiency virus 1, NL4-3, TZM-b1, 48 h
# [14] = target: Human immunodeficiency virus type 1 reverse transcriptase (Human immunodeficiency virus 1) (UniProt Q72547); assay: Inhibition of recombinant HIV1 reverse transcriptase assessed as residual activity at 10 uM by […] incorporation assay relative to control
# How it was run: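 Recombinant HIV-1 RT, compound at 10 µM final (from DMSO). Incubated 10 min at 37 °C, then collected on DEAE filters and washed. Counted by phosphorimager; activity expressed relative to uninhibited RT.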
# [15] = system: Human immunodeficiency virus 1; assay: Antiviral activity against HIV1 NL4-3 with double K103N/L100I mutant in human MT4 cells assessed as inhibition of virus-induced cytopathicity after 5 days by multiple round replication assay; format: functional, organism-based; conditions: Human immunodeficiency virus 1, NL4-3, MT4, 120 h
# How it was run: (§4)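 MT-4 human T-cells, cultured in RPMI 1640 with 10% heat-inactivated FBS at 37 °C, 5% CO2, infected with HIV-1 NL4-3-derived mutant strains, then exposed to a range of compound concentrations. After 5 days, viability of infected and mock-infected cells read by WST-1 tetrazolium cleavage.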
# [16] = system: Human immunodeficiency virus 1; assay: Antiviral activity against HIV1 NL4-3 with L100I mutant in human MT4 cells assessed as inhibition of virus-induced cytopathicity after 5 days by multiple round replication assay; format: functional, organism-based; conditions: Human immunodeficiency virus 1, NL4-3, MT4, 120 h; how it was run: as §4
# [17] = system: Human immunodeficiency virus 1; assay: Antiviral activity against HIV1 NL4-3 with K103N mutant in human MT4 cells assessed as inhibition of virus-induced cytopathicity after 5 days by multiple round replication assay; format: functional, organism-based; conditions: Human immunodeficiency virus 1, NL4-3, MT4, 120 h; how it was run: as §4
# [18] = system: Human immunodeficiency virus 1; assay: Antiviral activity against HIV1 NL4-3 with Y181C mutant in human MT4 cells assessed as inhibition of virus-induced cytopathicity after 5 days by multiple round replication assay; format: functional, organism-based; conditions: Human immunodeficiency virus 1, NL4-3, MT4, 120 h; how it was run: as §4
# [19] = system: Human immunodeficiency virus 1; assay: Antiviral activity against wild type HIV1 NL4-3 in human MT4 cells assessed as inhibition of virus-induced cytopathicity after 5 days by multiple round replication assay; format: functional, organism-based; conditions: Human immunodeficiency virus 1, NL4-3, MT4, 120 h
# How it was run: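 MT-4 T cells in RPMI 1640 with 10% FBS were infected with NL4-3 (wild type or RT mutants) and exposed to a range of compound concentrations. After 5 days, viability of infected and mock-infected cells was read by WST-1 cleavage, giving EC50 against viral cytopathicity and CC50 together.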
# [20] = Human immunodeficiency virus 1, NL4-3, HeLaP4, 48 h
SMILES,"EC50 [2, 20] [nM]",EC50 [3] [nM],EC50 [5] [nM],EC50 [6] [nM],EC50 [7] [nM],EC50 [8] [nM],selectivity ratio [9],EC50 [10] [nM],EC50 [11] [nM],EC50 [12] [nM],further results
CCOC(=O)c1c(OC2C(C)CCCC2C)c(CC)c(C)[nH]c1=O (stereo unspecified),955,–,–,–,–,–,–,–,–,–,selectivity ratio [1]: 78
CCc1c(C)[nH]c(=O)c(C)c1O[C@@H]1C[C@H](C)C[C@H](C)C1,–,1400,203,142,893,2,40000,833,> 10000,5100,EC50 [4]: 121 nM; EC50 [13]: 1200 nM
CCOC(=O)c1c(OC2CCCCC2)c(CC)c(C)[nH]c1=O,–,–,–,–,–,230,> 435,–,–,–,Activity [14]: 44.7%
CCc1c(C)[nH]c(=O)c(C(=O)O)c1OC1CCCCC1,> 10000,–,–,–,–,–,–,–,–,–,–
CCOC(=O)c1c(S[C@@H]2C[C@H](C)C[C@H](C)C2)c(CC)c(C)[nH]c1=O,–,–,–,–,–,116,862,–,–,–,–
CCc1c(C)[nH]c(=O)c([N+](=O)[O-])c1O[C@@H]1C[C@H](C)C[C@H](C)C1,–,> 10000,9,177,279,< 1,> 37000,8300,> 10000,> 10000,EC50 [4]: 2 nM
CCOC(=O)c1c(OC2CC(C)(C)CC(C)(C)C2)c(CC)c(C)[nH]c1=O,258,–,–,–,–,–,–,–,–,–,selectivity ratio [1]: 112
CCc1c(C)[nH]c(=O)c(CC)c1O[C@@H]1C[C@H](C)C[C@H](C)C1,–,81,6,5,15,< 1,> 67000,115,5400,107,EC50 [15]: 145 nM; EC50 [16]: 27 nM; EC50 [17]: 26 nM; EC50 [18]: 49 nM; EC50 [19]: 2 nM; EC50 [13]: 359 nM
CCOC(=O)c1c(OC2CC(C)CC(C)C2)c(CC)c(C)[nH]c1=O (stereo in doubt; 10B),85,–,–,–,–,–,–,–,–,–,–
CCOC(=O)c1c(OC2CC(C)CC(C)C2)c(CC)c(C)[nH]c1=O (stereo in doubt; 10),–,–,–,–,–,–,–,–,–,–,EC50 ([2]; helap4): 43 nM
CCOC(=O)c1c(OC2CCCCC2Cl)c(CC)c(C)[nH]c1=O (stereo unspecified),> 3000,–,–,–,–,–,–,–,–,–,selectivity ratio [1]: < 33
Cc1ccnc2c1NC(=O)c1cccnc1N2C1CC1 [NEVIRAPINE],–,> 10000,252,3300,> 10000,39,–,> 10000,> 10000,> 10000,EC50 [4]: 792 nM
CCc1c(C)[nH]c(=O)c(C(C)(C)O)c1O[C@@H]1C[C@H](C)C[C@H](C)C1,–,–,–,–,–,< 1,> 100000,–,–,–,–
CCc1c(C)[nH]c(=O)c(C(C)C)c1O[C@@H]1C[C@H](C)C[C@H](C)C1,–,44,2,2,6,< 1,> 82000,10,1100,105,EC50 [15]: 84 nM; EC50 [16]: 6 nM; EC50 [17]: 7 nM; EC50 [18]: 19 nM; EC50 [19]: 2 nM; EC50 [13]: 642 nM
